Columns and labels:
[1] = species on record: Rattus norvegicus; test: Antisecretory activity in rat pylorus ligation-induced ulcer model determined by ratio of free acidity inhibition in drug treated to untreated control; assay type: functional
Procedure, shortened: (§1)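 Sprague Dawley rats (130-150 g) fasted 24 h with water ad libitum; pylorus ligated through a midline incision under ether anesthesia. Dosing oral, 1 h before ligation. Gastric juice free and total acidity titrated against 0.01 N NaOH, with Topfer's reagent and phenolphthalein as indicators. Values expressed as ratio of percent inhibition, treated vs control group.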

[2] = species on record: Rattus norvegicus; test: Inhibition of gastric H+/K(+)-ATPase activity in Sprague-Dawley rat microsomal vesicles at 10 umol; assay type: microsomes; settings: Stomach, Microsome
Procedure, shortened: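 Rat gastric microsomes were prepared by density gradient and differential centrifugation. The medium held 40 mM Tris-HCl pH 7.4, 2 mM MgCl2, 10 mM KCl (water for blank) and […] vesicular protein. Compound was preincubated 30 min at 37 °C. Tris-ATP at 0.3, 1.0 or 3 mM was then added for 20 min and stopped with chilled 10% TCA. Released Pi was read at 530 nm; % inhibition vs control.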

[3] = species on record: Rattus norvegicus; test: Antisecretory activity in rat pylorus ligation-induced ulcer model determined by ratio of total acidity inhibition in drug treated to untreated control; assay type: functional; procedure, shortened: as §1

| SMILES | inhibition [2] | Activity [1] | Activity [3] |
| --- | --- | --- | --- |
| O=C(N[C@@H](COCc1ccccc1)C(=O)O)OCc1ccccc1 | 59% | 0.48 | 0.5 |
| COC(=O)[C@@H]1CCCN1C(=O)c1ccccc1 | 91% | 0.9 | 1.14 |
| O=C(N[C@H](CO)C(=O)O)OCc1ccccc1 | 46% | 0.36 | 0.49 |

Now from value to molecule, other results behind:

| inhibition [2] | SMILES | Activity [1] | Activity [3] |
| --- | --- | --- | --- |
| 44% | CC(C)(C)[C@H]1OC(=O)[C@@]2([C@@H](O)c3ccccc3)CCC(=O)N12 | 0.17 | 0.27 |
| 49% | COc1ccccc1CN1C(=O)CC[C@H]1C(=O)O | 0.61 | 0.64 |
| 55% | CC(C)(C)[C@H]1OC(=O)[C@@]2(C3(O)CCCCC3)CCC(=O)N12 | 0.2 | 0.22 |
| 34% | CC(C)(C)OC(=O)N[C@@H](CO)C(=O)O | 0.71 | 0.72 |
| 92% | CC(C)(C)[C@H]1OC(=O)[C@@H]2CCC(=O)N21 | 0.61 | 0.49 |
